Laboratory results from ChEMBL document CHEMBL4265926, “Synthesis and antibacterial activity evaluation of novel biaryloxazolidinone analogues containing a hydrazone moiety as promising antibacterial agents” (Eur J Med Chem, 2018).
In brackets after ≈: the same amount, converted by molar mass.

Tests used:
Staphylococcus aureus [1] = assay: Antibacterial activity against Staphylococcus aureus ATCC 29213 by broth liquid microdilution method; format: functional
In short: (§1)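 Isolates were identified on an automated MicroScan WalkAway 96 system. Susceptibility was tested by broth microdilution following CLSI guidelines. MIC was taken as the lowest concentration giving complete inhibition of bacterial growth. S. aureus ATCC 29213 served as the control strain.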

Staphylococcus aureus [2] = assay: Antibacterial activity against methicillin-resistant Staphylococcus aureus by broth liquid microdilution method; format: functional; in short: as §1
Staphylococcus aureus [3] = assay: Antibacterial activity against methicillin-sensitive Staphylococcus aureus by broth liquid microdilution method; format: functional; in short: as §1
Enterococcus faecalis [4] = assay: Antibacterial activity against linezolid-resistant Enterococcus faecalis by broth liquid microdilution method; format: functional; in short: as §1
Enterococcus faecium [5] = assay: Antibacterial activity against vancomycin-resistant Enterococcus faecium by broth liquid microdilution method; format: functional; in short: as §1
Staphylococcus aureus [6] = assay: Antibacterial activity against methicillin-resistant Staphylococcus aureus clinical isolates by broth liquid microdilution method; format: functional; in short: as §1
Staphylococcus aureus [7] = assay: Antibacterial activity against methicillin-sensitive Staphylococcus aureus clinical isolates by broth liquid microdilution method; format: functional; in short: as §1
Enterococcus faecium [8] = assay: Antibacterial activity against vancomycin-resistant Enterococcus faecium clinical isolates by broth liquid microdilution method; format: functional; in short: as §1
Enterococcus faecalis [9] = assay: Antibacterial activity against linezolid-resistant Enterococcus faecalis clinical isolates by broth liquid microdilution method; format: functional; in short: as §1
[10] = target: T1, MAO-A (amine oxidase [flavin-containing] A) (Homo sapiens, UniProt P21397); assay: Inhibition of recombinant human MAOA expressed in baculovirus infected Sf9 insect cells at 30 uM using luciferin derived substrate pretreated for 15 mins followed by substrate addition and measured after 60 mins by luminescence assay relative to control; settings: probe luciferin derived substrate
T1 sequence (P21397 whole entry): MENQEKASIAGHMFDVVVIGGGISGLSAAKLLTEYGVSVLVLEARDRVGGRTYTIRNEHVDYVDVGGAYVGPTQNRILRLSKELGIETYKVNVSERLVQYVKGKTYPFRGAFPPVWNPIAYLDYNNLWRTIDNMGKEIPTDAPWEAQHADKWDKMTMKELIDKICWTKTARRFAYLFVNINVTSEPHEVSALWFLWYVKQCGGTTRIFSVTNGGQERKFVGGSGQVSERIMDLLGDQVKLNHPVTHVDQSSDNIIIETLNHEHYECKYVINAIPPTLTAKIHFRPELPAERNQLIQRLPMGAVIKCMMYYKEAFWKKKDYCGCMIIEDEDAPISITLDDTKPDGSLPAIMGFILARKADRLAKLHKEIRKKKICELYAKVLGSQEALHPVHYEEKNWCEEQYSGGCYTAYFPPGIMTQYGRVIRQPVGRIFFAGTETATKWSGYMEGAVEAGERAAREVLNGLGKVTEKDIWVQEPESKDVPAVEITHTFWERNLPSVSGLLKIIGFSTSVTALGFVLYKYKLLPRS
In short: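 Human recombinant MAO-A with MAO-Glo luminescent kit. Compounds in DMSO (final 1% DMSO) preincubated with enzyme 15 min at room temperature, then luciferin derivative substrate added and reacted 60 min at room temperature. Luciferase detection reagent added for 20 min before luminescence read. Buffer replacing enzyme served as 100% inhibition control and DMSO as no-inhibition control; percent inhibition calculated against both.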

HepG2 = assay: Cytotoxicity against human HepG2 cells after 48 hrs by MTT assay; format: cell-based; settings: HepG2, 48 h
In short: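 HepG2 cells grown in RPMI1640 with 10% FBS; about 4×10⁴ cells per well seeded in MEM, incubated 24 h at 37 ℃ in 5% CO₂, then exposed to compounds at indicated final concentrations for 48 h. MTT added (final 0.5 mg/mL) for 4 h at 37 ℃, formazan dissolved in DMSO, absorbance read at 492 nm. Triplicate runs; IC50 as mean ± SD.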

[11] = Half life in human liver microsomes at 1.5 uM in presence of NADPH by LC-MS analysis; format: ADME, microsome
In short: (§2)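 Human liver microsomes with 1.5 µM compound in a 0.75 mg/mL microsome mix were pre-warmed at 37 °C for 5 min. Reaction started with NADPH (6 mM stock). Samples were quenched with acetonitrile plus internal standard at 0, 5, 15, 30 and 45 min, then read by LC/MS, in duplicate. T1/2 = ln(2)/k from the log-linear slope; Clint derived from T1/2; % remaining read at 45 min.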

[12] = Intrinsic clearance in human liver microsomes at 1.5 uM pretreated for 5 mins followed by NADPH addition measured after 5 to 45 mins by LC-MS analysis; format: ADME, microsome; settings: read-out: CLH; in short: as §2
[13] = Stability in human liver microsomes assessed as parent compound remaining at 1.5 uM pretreated for 5 mins followed by NADPH addition measured after 45 mins by LC-MS analysis; format: ADME, microsome; settings: read-out: Stability; in short: as §2

CC(=O)NC[C@H]1CN(c2ccc(-c3ccc(/C=N/N4CCOCC4)cc3)c(F)c2)C(=O)O1
MIC (Staphylococcus aureus [1]): 0.5 µg/mL (≈ 1.14 µM) | MIC (Staphylococcus aureus [2]): 0.25 µg/mL (≈ 0.568 µM) | MIC (Staphylococcus aureus [3]): 0.25 µg/mL (≈ 0.568 µM) | MIC (Enterococcus faecalis [4]): 0.25 µg/mL (≈ 0.568 µM) | MIC (Enterococcus faecium [5]): 0.5 µg/mL (≈ 1.14 µM)

CC(=O)NC[C@H]1CN(c2ccc(-c3ccc(/C=N/N4CCN(C(=O)c5ccncc5)CC4)cc3)c(F)c2)C(=O)O1
MIC (Staphylococcus aureus [1]): 0.25 µg/mL (≈ 0.459 µM) | MIC (Staphylococcus aureus [2]): 0.25 µg/mL (≈ 0.459 µM) | MIC (Staphylococcus aureus [3]): 0.125 µg/mL (≈ 0.23 µM) | MIC (Enterococcus faecalis [4]): 0.25 µg/mL (≈ 0.459 µM) | MIC (Enterococcus faecium [5]): 0.25 µg/mL (≈ 0.459 µM)

CC(=O)NC[C@H]1CN(c2ccc(-c3ccc(/C=N/N4CCS(=O)(=O)CC4)cc3)c(F)c2)C(=O)O1
MIC (Staphylococcus aureus [1]): 0.25 µg/mL (≈ 0.512 µM) | MIC (Staphylococcus aureus [2]): 0.25 µg/mL (≈ 0.512 µM) | MIC (Staphylococcus aureus [3]): 0.25 µg/mL (≈ 0.512 µM) | MIC (Enterococcus faecalis [4]): 0.25 µg/mL (≈ 0.512 µM) | MIC (Enterococcus faecium [5]): 0.25 µg/mL (≈ 0.512 µM)

CC(=O)NC[C@H]1CN(c2ccc(-c3ccc(/C=N/N4CCN(C(=O)c5ccccn5)CC4)cc3)c(F)c2)C(=O)O1
MIC (Staphylococcus aureus [1]): 0.125 µg/mL (≈ 0.23 µM) | MIC (Staphylococcus aureus [2]): 0.125 µg/mL (≈ 0.23 µM) | MIC (Staphylococcus aureus [3]): 0.125 µg/mL (≈ 0.23 µM) | MIC (Enterococcus faecalis [4]): 0.125 µg/mL (≈ 0.23 µM) | MIC (Enterococcus faecium [5]): 0.125 µg/mL (≈ 0.23 µM)

CC(=O)NC[C@H]1CN(c2ccc(-c3ccc(/C=N/N4CCN(C(=O)c5ccccc5)CC4)cc3)c(F)c2)C(=O)O1
MIC (Staphylococcus aureus [1]): 0.25 µg/mL (≈ 0.46 µM) | MIC (Staphylococcus aureus [2]): 0.25 µg/mL (≈ 0.46 µM) | MIC (Staphylococcus aureus [3]): 0.125 µg/mL (≈ 0.23 µM) | MIC (Enterococcus faecalis [4]): 0.25 µg/mL (≈ 0.46 µM) | MIC (Enterococcus faecium [5]): 0.25 µg/mL (≈ 0.46 µM)

CC(=O)NC[C@H]1CN(c2ccc(-c3ccc(/C=N/N4CCNCC4)cc3)c(F)c2)C(=O)O1
MIC (Staphylococcus aureus [1]): 0.0675 µg/mL (≈ 0.154 µM) | MIC (Staphylococcus aureus [2]): 0.0675 µg/mL (≈ 0.154 µM) | MIC (Staphylococcus aureus [3]): 0.0675 µg/mL (≈ 0.154 µM) | MIC (Enterococcus faecalis [4]): 0.25 µg/mL (≈ 0.569 µM) | MIC (Enterococcus faecium [5]): 0.25 µg/mL (≈ 0.569 µM) | MIC50 (Staphylococcus aureus [6]): 0.125 µg/mL (≈ 0.284 µM) | MIC90 (Staphylococcus aureus [6]): 0.25 µg/mL (≈ 0.569 µM) | MIC (Staphylococcus aureus [7]): 0.0625 to 0.25 µg/mL (≈ 0.142 to 0.569 µM) | MIC50 (Staphylococcus aureus [7]): 0.125 µg/mL (≈ 0.284 µM) | MIC90 (Staphylococcus aureus [7]): 0.25 µg/mL (≈ 0.569 µM) | MIC (Enterococcus faecium [8]): 0.0625 to 0.5 µg/mL (≈ 0.142 to 1.14 µM) | MIC50 (Enterococcus faecium [8]): 0.25 µg/mL (≈ 0.569 µM) | MIC90 (Enterococcus faecium [8]): 0.5 µg/mL (≈ 1.14 µM) | MIC (Enterococcus faecalis [9]): 0.0625 to 0.25 µg/mL (≈ 0.142 to 0.569 µM) | MIC50 (Enterococcus faecalis [9]): 0.25 µg/mL (≈ 0.569 µM) | MIC90 (Enterococcus faecalis [9]): 0.25 µg/mL (≈ 0.569 µM) | inhibition at 1 h, 30 µM [10]: 84%

CC(=O)NC[C@H]1CN(c2ccc(-c3ccc(/C=N/N4CCN(C(=O)c5ccc(F)cc5)CC4)cc3)c(F)c2)C(=O)O1
MIC (Staphylococcus aureus [1]): 0.125 µg/mL (≈ 0.223 µM) | MIC (Staphylococcus aureus [2]): 0.125 µg/mL (≈ 0.223 µM) | MIC (Staphylococcus aureus [3]): 0.125 µg/mL (≈ 0.223 µM) | MIC (Enterococcus faecalis [4]): 0.125 µg/mL (≈ 0.223 µM) | MIC (Enterococcus faecium [5]): 0.125 µg/mL (≈ 0.223 µM) | MIC50 (Staphylococcus aureus [6]): 0.125 µg/mL (≈ 0.223 µM) | MIC90 (Staphylococcus aureus [6]): 0.25 µg/mL (≈ 0.445 µM) | MIC (Staphylococcus aureus [7]): 0.0625 to 0.25 µg/mL (≈ 0.111 to 0.445 µM) | MIC50 (Staphylococcus aureus [7]): 0.25 µg/mL (≈ 0.445 µM) | MIC90 (Staphylococcus aureus [7]): 0.25 µg/mL (≈ 0.445 µM) | MIC (Enterococcus faecium [8]): 0.0625 to 0.5 µg/mL (≈ 0.111 to 0.89 µM) | MIC50 (Enterococcus faecium [8]): 0.25 µg/mL (≈ 0.445 µM) | MIC90 (Enterococcus faecium [8]): 0.5 µg/mL (≈ 0.89 µM) | MIC (Enterococcus faecalis [9]): 0.0625 to 0.25 µg/mL (≈ 0.111 to 0.445 µM) | MIC50 (Enterococcus faecalis [9]): 0.25 µg/mL (≈ 0.445 µM) | MIC90 (Enterococcus faecalis [9]): 0.25 µg/mL (≈ 0.445 µM) | inhibition at 1 h, 30 µM [10]: 89%

CC(=O)NC[C@H]1CN(c2ccc(-c3ccc(/C=N/N4CCN(C(C)=O)CC4)cc3)c(F)c2)C(=O)O1
MIC (Staphylococcus aureus [1]): 0.25 µg/mL (≈ 0.519 µM) | MIC (Staphylococcus aureus [2]): 0.25 µg/mL (≈ 0.519 µM) | MIC (Staphylococcus aureus [3]): 0.125 µg/mL (≈ 0.26 µM) | MIC (Enterococcus faecalis [4]): 0.25 µg/mL (≈ 0.519 µM) | MIC (Enterococcus faecium [5]): 0.5 µg/mL (≈ 1.04 µM)

CC(=O)NC[C@H]1CN(c2ccc(-c3ccc(/C=N/N4CCN(C(=O)CO)CC4)cc3)c(F)c2)C(=O)O1
MIC (Staphylococcus aureus [1]): 0.0675 µg/mL (≈ 0.136 µM) | MIC (Staphylococcus aureus [2]): 0.0675 µg/mL (≈ 0.136 µM) | MIC (Staphylococcus aureus [3]): 0.0675 µg/mL (≈ 0.136 µM) | MIC (Enterococcus faecalis [4]): 0.0675 µg/mL (≈ 0.136 µM) | MIC (Enterococcus faecium [5]): 0.0675 µg/mL (≈ 0.136 µM) | MIC50 (Staphylococcus aureus [6]): 0.0625 µg/mL (≈ 0.126 µM) | MIC90 (Staphylococcus aureus [6]): 0.125 µg/mL (≈ 0.251 µM) | MIC (Staphylococcus aureus [7]): 0.0625 to 0.125 µg/mL (≈ 0.126 to 0.251 µM) | MIC50 (Staphylococcus aureus [7]): 0.0625 µg/mL (≈ 0.126 µM) | MIC90 (Staphylococcus aureus [7]): 0.125 µg/mL (≈ 0.251 µM) | MIC (Enterococcus faecium [8]): 0.0625 to 0.5 µg/mL (≈ 0.126 to 1 µM) | MIC50 (Enterococcus faecium [8]): 0.125 µg/mL (≈ 0.251 µM) | MIC90 (Enterococcus faecium [8]): 0.25 µg/mL (≈ 0.502 µM) | MIC (Enterococcus faecalis [9]): 0.0625 to 0.125 µg/mL (≈ 0.126 to 0.251 µM) | MIC50 (Enterococcus faecalis [9]): 0.125 µg/mL (≈ 0.251 µM) | MIC90 (Enterococcus faecalis [9]): 0.25 µg/mL (≈ 0.502 µM) | inhibition at 1 h, 30 µM [10]: 80% | IC50 (HepG2): 4.66 µM | half-life at 1.5 µM [11]: 11.1 h | CLint scaled at 1.5 µM [12]: 2.62 mL/min/kg | remaining at 0.75 h, 1.5 µM [13]: 93.9%
